Assay results as given in ChEMBL document CHEMBL1155297, “Synthesis, antimicrobial and antioxidant activities of substituted pyrazoles, isoxazoles, pyrimidine and thioxopyrimidine derivatives” (2009).

Tested on: Bacillus subtilis
Experiment: Antibacterial activity against Bacillus subtilis NCIM 2063 at 200 ug/disk after 24 hrs by agar disk diffusion method
Assay type: functional
Details: NCIM 2063, 24 h, read-out: IZ
Method in brief: (§1)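 Agar disc diffusion on nutrient agar plates pre-inoculated with each bacterium. Sterile 6 mm filter-paper discs were moistened with compound in DMSO at the stated per-disc amount. Plates were incubated at 37 °C, and the growth-inhibition zone diameter was read after 24 h. Each determination was run in triplicate, and the mean of three independent readings is reported.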

SMILES	zone of inhibition at 200 µg/disc
CN1C(=N)C(C(CC(=O)c2ccc(Cl)cc2)C(=O)c2ccc(Cl)cc2)C(=N)N(C)C1=O (stereo not drawn)	13 mm
Cc1ccc(C(=O)CC(C(=O)c2ccc(C)cc2)C2C(N)=NC(=O)N=C2N)cc1 (stereo not drawn)	12 mm
NC1=NC(=S)N=C(N)C1C(CC(=O)c1ccc(Cl)cc1)C(=O)c1ccc(Cl)cc1 (stereo not drawn)	25 mm

Tested on: Curvularia lunata
Experiment: Antifungal activity against Curvularia lunata NCIM 716 at 200 ug/disk after 48 hrs by agar disk diffusion method
Assay type: functional
Details: NCIM 716, 48 h, read-out: IZ
Method in brief: (§2)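 Fungal disc diffusion on nutrient agar plates pre-inoculated with each fungus. 6 mm sterile paper discs carried the compound in DMSO at the stated amount per disc. Plates were held at 37 °C, and inhibition-zone diameter was measured after 48 h. Values are the mean of three independent triplicate readings.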

SMILES	zone of inhibition at 200 µg/disc
CN1C(=N)C(C(CC(=O)c2ccc(Cl)cc2)C(=O)c2ccc(Cl)cc2)C(=N)N(C)C1=O (stereo not drawn)	15 mm
Cc1ccc(C(=O)CC(C(=O)c2ccc(C)cc2)C2C(N)=NC(=O)N=C2N)cc1 (stereo not drawn)	17 mm
NC1=NC(=S)N=C(N)C1C(CC(=O)c1ccc(Cl)cc1)C(=O)c1ccc(Cl)cc1 (stereo not drawn)	21 mm

Tested on: Radical scavenging activity
Experiment: Antioxidant activity assessed as DPPH free radical scavenging activity at 100 uM after 20 mins
Assay type: functional
Details: not given
Method in brief: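 DPPH scavenging: compound solutions were added to DPPH in dioxane/ethanol and kept at ambient temperature for 20 min. Absorbance was read at 517 nm. The test–control difference was expressed as percent DPPH radical scavenging.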

SMILES	inhibition
CN1C(=N)C(C(CC(=O)c2ccc(Cl)cc2)C(=O)c2ccc(Cl)cc2)C(=N)N(C)C1=O (stereo not drawn)	29.9%
Cc1ccc(C(=O)CC(C(=O)c2ccc(C)cc2)C2C(N)=NC(=O)N=C2N)cc1 (stereo not drawn)	28.6%
NC1=NC(=S)N=C(N)C1C(CC(=O)c1ccc(Cl)cc1)C(=O)c1ccc(Cl)cc1 (stereo not drawn)	41.6%

Tested on: Fusarium solani
Experiment: Antifungal activity against Fusarium solani NCIM 1330 at 200 ug/disk after 48 hrs by agar disk diffusion method
Assay type: functional
Details: NCIM 1330, 48 h, read-out: IZ
Method in brief: as §2

SMILES	zone of inhibition at 200 µg/disc
CN1C(=N)C(C(CC(=O)c2ccc(Cl)cc2)C(=O)c2ccc(Cl)cc2)C(=N)N(C)C1=O (stereo not drawn)	16 mm
Cc1ccc(C(=O)CC(C(=O)c2ccc(C)cc2)C2C(N)=NC(=O)N=C2N)cc1 (stereo not drawn)	18 mm
NC1=NC(=S)N=C(N)C1C(CC(=O)c1ccc(Cl)cc1)C(=O)c1ccc(Cl)cc1 (stereo not drawn)	22 mm

Tested on: Aspergillus niger
Experiment: Antifungal activity against Aspergillus niger NCIM 596 at 200 ug/disk after 48 hrs by agar disk diffusion method
Assay type: functional
Details: NCIM 596, 48 h, read-out: IZ
Method in brief: as §2

SMILES	zone of inhibition at 200 µg/disc
CN1C(=N)C(C(CC(=O)c2ccc(Cl)cc2)C(=O)c2ccc(Cl)cc2)C(=N)N(C)C1=O (stereo not drawn)	13 mm
Cc1ccc(C(=O)CC(C(=O)c2ccc(C)cc2)C2C(N)=NC(=O)N=C2N)cc1 (stereo not drawn)	15 mm
NC1=NC(=S)N=C(N)C1C(CC(=O)c1ccc(Cl)cc1)C(=O)c1ccc(Cl)cc1 (stereo not drawn)	20 mm

Tested on: Bacillus subtilis
Experiment: Antibacterial activity against Bacillus subtilis NCIM 2063 at 100 ug/disk after 24 hrs by agar disk diffusion method
Assay type: functional
Details: NCIM 2063, 24 h, read-out: IZ
Method in brief: as §1

SMILES	zone of inhibition at 100 µg/disc
CN1C(=N)C(C(CC(=O)c2ccc(Cl)cc2)C(=O)c2ccc(Cl)cc2)C(=N)N(C)C1=O (stereo not drawn)	11 mm
Cc1ccc(C(=O)CC(C(=O)c2ccc(C)cc2)C2C(N)=NC(=O)N=C2N)cc1 (stereo not drawn)	11 mm
NC1=NC(=S)N=C(N)C1C(CC(=O)c1ccc(Cl)cc1)C(=O)c1ccc(Cl)cc1 (stereo not drawn)	23 mm

Tested on: Klebsiella pneumoniae
Experiment: Antibacterial activity against Klebsiella pneumoniae NCIM 2957 at 200 ug/disk after 24 hrs by agar disk diffusion method
Assay type: functional
Details: NCIM 2957, 24 h, read-out: IZ
Method in brief: as §1

SMILES	zone of inhibition at 200 µg/disc
CN1C(=N)C(C(CC(=O)c2ccc(Cl)cc2)C(=O)c2ccc(Cl)cc2)C(=N)N(C)C1=O (stereo not drawn)	10 mm
Cc1ccc(C(=O)CC(C(=O)c2ccc(C)cc2)C2C(N)=NC(=O)N=C2N)cc1 (stereo not drawn)	12 mm
NC1=NC(=S)N=C(N)C1C(CC(=O)c1ccc(Cl)cc1)C(=O)c1ccc(Cl)cc1 (stereo not drawn)	22 mm

Tested on: Staphylococcus aureus
Experiment: Antibacterial activity against Staphylococcus aureus NCIM 5021 at 200 ug/disk after 24 hrs by agar disk diffusion method
Assay type: functional
Details: NCIM 5021, 24 h, read-out: IZ
Method in brief: as §1

SMILES	zone of inhibition at 200 µg/disc
CN1C(=N)C(C(CC(=O)c2ccc(Cl)cc2)C(=O)c2ccc(Cl)cc2)C(=N)N(C)C1=O (stereo not drawn)	14 mm
Cc1ccc(C(=O)CC(C(=O)c2ccc(C)cc2)C2C(N)=NC(=O)N=C2N)cc1 (stereo not drawn)	15 mm
NC1=NC(=S)N=C(N)C1C(CC(=O)c1ccc(Cl)cc1)C(=O)c1ccc(Cl)cc1 (stereo not drawn)	26 mm

Tested on: not listed separately
Experiment: Antioxidant activity assessed as nitric oxide production at 100 uM after 120 mins by Griess reagent method
Assay type: functional
Details: not given
Method in brief: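 Nitric oxide assay with Griess read-out. At intervals, 0.5 ml of incubation solution was mixed with 0.5 ml Griess reagent (1% sulfanilamide, 0.1% N-naphthylethylenediamine dihydrochloride, 2% o-phosphoric acid in water). The control received an equal amount of solvent and was handled identically.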

SMILES	inhibition
CN1C(=N)C(C(CC(=O)c2ccc(Cl)cc2)C(=O)c2ccc(Cl)cc2)C(=N)N(C)C1=O (stereo not drawn)	28.2%
Cc1ccc(C(=O)CC(C(=O)c2ccc(C)cc2)C2C(N)=NC(=O)N=C2N)cc1 (stereo not drawn)	27.2%
NC1=NC(=S)N=C(N)C1C(CC(=O)c1ccc(Cl)cc1)C(=O)c1ccc(Cl)cc1 (stereo not drawn)	43.4%

Tested on: Staphylococcus aureus
Experiment: Antibacterial activity against Staphylococcus aureus NCIM 5021 at 100 ug/disk after 24 hrs by agar disk diffusion method
Assay type: functional
Details: NCIM 5021, 24 h, read-out: IZ
Method in brief: as §1

SMILES	zone of inhibition at 100 µg/disc
CN1C(=N)C(C(CC(=O)c2ccc(Cl)cc2)C(=O)c2ccc(Cl)cc2)C(=N)N(C)C1=O (stereo not drawn)	12 mm
Cc1ccc(C(=O)CC(C(=O)c2ccc(C)cc2)C2C(N)=NC(=O)N=C2N)cc1 (stereo not drawn)	12 mm
NC1=NC(=S)N=C(N)C1C(CC(=O)c1ccc(Cl)cc1)C(=O)c1ccc(Cl)cc1 (stereo not drawn)	25 mm

Tested on: Proteus vulgaris
Experiment: Antibacterial activity against Proteus vulgaris NCIM 2027 at 200 ug/disk after 24 hrs by agar disk diffusion method
Assay type: functional
Details: NCIM 2027, 24 h, read-out: IZ
Method in brief: as §1

SMILES	zone of inhibition at 200 µg/disc
CN1C(=N)C(C(CC(=O)c2ccc(Cl)cc2)C(=O)c2ccc(Cl)cc2)C(=N)N(C)C1=O (stereo not drawn)	11 mm
Cc1ccc(C(=O)CC(C(=O)c2ccc(C)cc2)C2C(N)=NC(=O)N=C2N)cc1 (stereo not drawn)	14 mm
NC1=NC(=S)N=C(N)C1C(CC(=O)c1ccc(Cl)cc1)C(=O)c1ccc(Cl)cc1 (stereo not drawn)	22 mm

Tested on: Fusarium solani
Experiment: Antifungal activity against Fusarium solani NCIM 1330 at 100 ug/disk after 48 hrs by agar disk diffusion method
Assay type: functional
Details: NCIM 1330, 48 h, read-out: IZ
Method in brief: as §2

SMILES	zone of inhibition at 100 µg/disc
CN1C(=N)C(C(CC(=O)c2ccc(Cl)cc2)C(=O)c2ccc(Cl)cc2)C(=N)N(C)C1=O (stereo not drawn)	14 mm
Cc1ccc(C(=O)CC(C(=O)c2ccc(C)cc2)C2C(N)=NC(=O)N=C2N)cc1 (stereo not drawn)	14 mm
NC1=NC(=S)N=C(N)C1C(CC(=O)c1ccc(Cl)cc1)C(=O)c1ccc(Cl)cc1 (stereo not drawn)	19 mm

Tested on: Klebsiella pneumoniae
Experiment: Antibacterial activity against Klebsiella pneumoniae NCIM 2957 at 100 ug/disk after 24 hrs by agar disk diffusion method
Assay type: functional
Details: NCIM 2957, 24 h, read-out: IZ
Method in brief: as §1

SMILES	zone of inhibition at 100 µg/disc
CN1C(=N)C(C(CC(=O)c2ccc(Cl)cc2)C(=O)c2ccc(Cl)cc2)C(=N)N(C)C1=O (stereo not drawn)	9 mm
Cc1ccc(C(=O)CC(C(=O)c2ccc(C)cc2)C2C(N)=NC(=O)N=C2N)cc1 (stereo not drawn)	10 mm
NC1=NC(=S)N=C(N)C1C(CC(=O)c1ccc(Cl)cc1)C(=O)c1ccc(Cl)cc1 (stereo not drawn)	19 mm

Tested on: Proteus vulgaris
Experiment: Antibacterial activity against Proteus vulgaris NCIM 2027 at 100 ug/disk after 24 hrs by agar disk diffusion method
Assay type: functional
Details: NCIM 2027, 24 h, read-out: IZ
Method in brief: as §1

SMILES	zone of inhibition at 100 µg/disc
CN1C(=N)C(C(CC(=O)c2ccc(Cl)cc2)C(=O)c2ccc(Cl)cc2)C(=N)N(C)C1=O (stereo not drawn)	9 mm
Cc1ccc(C(=O)CC(C(=O)c2ccc(C)cc2)C2C(N)=NC(=O)N=C2N)cc1 (stereo not drawn)	13 mm
NC1=NC(=S)N=C(N)C1C(CC(=O)c1ccc(Cl)cc1)C(=O)c1ccc(Cl)cc1 (stereo not drawn)	20 mm

Tested on: Curvularia lunata
Experiment: Antifungal activity against Curvularia lunata NCIM 716 at 100 ug/disk after 48 hrs by agar disk diffusion method
Assay type: functional
Details: NCIM 716, 48 h, read-out: IZ
Method in brief: as §2

SMILES	zone of inhibition at 100 µg/disc
CN1C(=N)C(C(CC(=O)c2ccc(Cl)cc2)C(=O)c2ccc(Cl)cc2)C(=N)N(C)C1=O (stereo not drawn)	13 mm
Cc1ccc(C(=O)CC(C(=O)c2ccc(C)cc2)C2C(N)=NC(=O)N=C2N)cc1 (stereo not drawn)	15 mm
NC1=NC(=S)N=C(N)C1C(CC(=O)c1ccc(Cl)cc1)C(=O)c1ccc(Cl)cc1 (stereo not drawn)	17 mm

Tested on: Aspergillus niger
Experiment: Antifungal activity against Aspergillus niger NCIM 596 at 100 ug/disk after 48 hrs by agar disk diffusion method
Assay type: functional
Details: NCIM 596, 48 h, read-out: IZ
Method in brief: as §2

SMILES	zone of inhibition at 100 µg/disc
CN1C(=N)C(C(CC(=O)c2ccc(Cl)cc2)C(=O)c2ccc(Cl)cc2)C(=N)N(C)C1=O (stereo not drawn)	11 mm
Cc1ccc(C(=O)CC(C(=O)c2ccc(C)cc2)C2C(N)=NC(=O)N=C2N)cc1 (stereo not drawn)	13 mm
NC1=NC(=S)N=C(N)C1C(CC(=O)c1ccc(Cl)cc1)C(=O)c1ccc(Cl)cc1 (stereo not drawn)	15 mm
